Screening results deposited in PubChem BioAssay by several laboratories.
In the library only some 6.4% were active in any assay of this set; here they are far more common.
PostGolgi yeast: phenotypic screen on post-Golgi transport, primary screen; post-Golgi transport phenotypic cell assay; inhibition, % at 10 µM; 98,000 compounds, 0.9% hits; AID 739, 2007;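 further: yeast cells grown in 1536-well plates; yeast grown about 18 h at 30C before absorbance read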
PLK1 PBD inh: Plk1 polo box domain binding inhibitors, primary screen, biochemical, fluorescence polarization. Serine/threonine-protein kinase PLK1 (Homo sapiens), P53350. Plk1 PBD phosphopeptide binding. inhibition, %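 (tested at about 20 µM)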. 97,000 compounds, 0.13% hits. AID 693, 2007; in the data active means inhibition above about 34%, passing the limit was not always enough
Target sequence (P53350 whole entry, looked up, the tested form may be a part): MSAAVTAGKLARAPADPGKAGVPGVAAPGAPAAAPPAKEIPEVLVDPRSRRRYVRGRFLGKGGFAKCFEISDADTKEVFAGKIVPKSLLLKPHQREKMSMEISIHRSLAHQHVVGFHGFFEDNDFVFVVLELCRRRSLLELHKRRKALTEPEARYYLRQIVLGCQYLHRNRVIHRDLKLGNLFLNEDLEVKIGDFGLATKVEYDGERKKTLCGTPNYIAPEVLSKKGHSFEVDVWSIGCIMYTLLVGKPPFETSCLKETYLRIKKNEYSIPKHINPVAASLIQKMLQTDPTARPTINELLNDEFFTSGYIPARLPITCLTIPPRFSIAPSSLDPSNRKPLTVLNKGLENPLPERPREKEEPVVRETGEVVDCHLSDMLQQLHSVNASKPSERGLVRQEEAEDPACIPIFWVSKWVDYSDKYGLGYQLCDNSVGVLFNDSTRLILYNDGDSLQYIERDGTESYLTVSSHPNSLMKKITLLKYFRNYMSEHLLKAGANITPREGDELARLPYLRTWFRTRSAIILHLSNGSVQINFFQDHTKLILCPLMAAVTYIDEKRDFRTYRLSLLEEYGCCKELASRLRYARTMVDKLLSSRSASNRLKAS
EphB4 antag: EphB4-ephrin-B2 interaction antagonists, primary screen, biochemical, TNYL-RAW peptide probe, fluorescence polarization; Ephrin type-B receptor 4 (Homo sapiens), P54760; EphB4 LBD / TNYL-RAW-Alexa532 peptide; inhibition, % at 7 µM; 97,000 compounds, 0.15% hits; AID 720, 2007;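 active means inhibition above the screen-wide mean inhibition plus 3 SD, cut at about 15% in these data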;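 further: 0% = DMSO wells and 100% = excess unlabeled TNYL-RAW peptide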
PostGolgi ctrl: growth inhibition of yeast control strain, primary screen, counter-screen for post-Golgi transport modulator project. efflux-deficient yeast background strain, growth absorbance A615, 16 h. inhibition, % at 10 µM. 98,000 compounds, 5% hits
HIV Rev-RRE inh: HIV-1 Rev-RRE binding inhibitors, primary screen, biochemical, FRET, protein-RNA interaction | 97,000 compounds, 0.79% hits | P05866 | Rev peptide-RRE RNA binding | inhibition, % at 8 µM;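 active means inhibition above the screen-wide mean plus 3 SD, cut at about 35% in these data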;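 further: 0% = median DMSO wells and 100% = median Neomycin B control wells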
Target sequence (P05866 whole entry, looked up): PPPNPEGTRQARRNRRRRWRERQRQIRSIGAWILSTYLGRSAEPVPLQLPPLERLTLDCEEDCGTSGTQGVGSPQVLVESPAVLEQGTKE
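Test system: labelled RRE RNA duplex and labelled Rev peptide. Times: 5 min compound–RNA preincubation, then 15 min with peptide, 25 °C. Doses: single-dose 8 µM. Measured by: FRET, excitation 480 nm, emission 540 nm donor and 671 nm acceptor. Measure: % inhibition of FRET ratio versus controls.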
PLK1 kinase inh: human PLK1 kinase inhibitors, primary screen, biochemical, TR-FRET; Serine/threonine-protein kinase PLK1 (Homo sapiens), P53350; recombinant PLK1 kinase, TR-FRET peptide phosphorylation; inhibition, % at 10 µM; 97,000 compounds, 0.53% hits;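 active means inhibition of 50% or more in the single-concentration screen; inactive means inhibition below 50%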;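 further: 0% = DMSO max control and 100% = H-89 dihydrochloride min control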
* hit, by the source's call; . = no result shown. Unless noted, no stated cut-off is given here; in the data, active means inhibition above about 30%; inactive means the rest.

SMILES	PostGolgi yeast	PLK1 PBD inh	EphB4 antag	PostGolgi ctrl	HIV Rev-RRE inh	PLK1 kinase inh
COCCN(CCOC)C(=O)c1cc2sc3ccccc3c2s1	-9.8	-20.7	6.9	0.6	10.0	2.6
O=C(O)CCSc1nnc(-c2cccnc2)n1-c1ccccc1	-13.8	-28.9	2.9	7.2	7.5	-6.1
CCSc1nc(-c2ccc(OC)cc2)n(-c2nc3ccccc3s2)n1	0.2	-14.1	4.1	20.6	13.6	-5.7
Cc1cccc(N2CCN(C(=O)C(C)C)CC2)c1C	90.9*	3.5	-3.6	85.4*	1.4	-8.4
COc1cc(OC)cc(C(=O)Nc2cc(NC(=O)c3ccco3)ccc2OC)c1	11.8	-0.2	-3.1	14.1	3.4	-6.8
O=C(Nc1nc2ccccc2s1)C1CC(=O)N(c2ccc(Br)cc2)C1 (centres undefined)	-9.2	24.2	-7.7	46.2*	19.2	1.2
CC1CC(C)CN(C(=O)CSCC(=O)Nc2nc(-c3cccs3)cs2)C1 (centres undefined)	5.1	.	.	71.7*	.	.
O=C(CSc1ncccn1)n1c2c(c3ccccc31)CCCC2	-0.8	5.9	-5.8	50.7*	9.7	2.1
Cc1ccc(NS(=O)(=O)c2cc(C(=O)N3CCOCC3)ccc2C)cc1	47.9*	-6.7	-1.6	7.2	-1.3	-15.8
O=C(CSCC(=O)N1CCCCC1)Nc1nc(-c2ccc(Cl)s2)cs1	32.2*	-22.0	9.7	71.6*	6.4	-11.0
CCOc1ccc(-n2cc(C(=O)NC(C)C)c3cc(OC)c(OC)cc3c2=O)cc1	-4.0	0.0	3.1	3.9	-5.5	54.4*
Cc1ccc(N2C(=O)[C@@H]3Cc4ccccc4CN3C2=O)cc1	1.4	-5.1	0.5	35.8*	-1.3	-8.2
O=C1CC(c2ccccc2F)c2cc3c(cc2N1)CCC3 (centres undefined)	4.4	-7.9	-3.3	29.5	16.0	-12.2
c1csc(CN2CCOCC2)c1	-7.4	13.9	0.0	0.4	7.1	-11.3
Cc1nc(NC(=O)c2ccccc2)sc1-c1csc(NCc2ccccc2)n1	66.7*	5.7	-0.6	14.8	9.7	-12.0
Cn1ncc(N)c1C(=O)Nc1cccc(C(F)(F)F)c1	-2.9	.	.	3.0	.	.
O=C1c2ccccc2C(Nc2ccc(Cl)cn2)N1Cc1ccccc1 (centres undefined)	3.3	-6.5	0.5	57.5*	11.4	-4.2
CCOC(=O)N1CCN(C(=S)Nc2cc(OC)c(OC)cc2C(=O)OC)CC1	-5.2	-17.4	2.4	5.1	4.4	-1.6
COc1cccc(-c2nc(N3CCN(Cc4ccccc4)CC3)c3ccccc3n2)c1O	.	.	.	.	.	1.5
Cc1cc2n(c1)CCn1c(C)ccc1-2	-1.6	13.5	3.6	-1.3	45.7*	4.5
CCCCS(=O)Cc1ccccc1 (centres undefined)	6.2	8.7	5.9	1.8	5.2	-12.3
COc1cccc(-c2nc(CS(=O)(=O)CC(=O)N3CCc4ccccc43)c(C)o2)c1	1.1	8.4	-2.1	9.3	10.8	-9.0
CC1CCN(c2cc(N3CCC(C)CC3)c([N+](=O)[O-])cc2/C=C(\C#N)c2nn(-c3ccccc3)c(N)c2C#N)CC1	-10.2	-12.5	0.1	5.6	8.9	55.4*
Cc1cc(/C=N/n2cnnc2)c(C)n1-c1ccc(OCc2ccccc2F)cc1	7.2	-5.8	0.1	64.6*	-2.3	-36.4
Cc1cccc(C)c1N1C(=O)C2ON(c3ccccc3)C(c3ccncc3)C2C1=O (centres undefined)	101.9*	-17.5	3.2	90.6*	4.4	7.1
SMILES	PostGolgi yeast	PLK1 PBD inh	EphB4 antag	PostGolgi ctrl	HIV Rev-RRE inh	PLK1 kinase inh
O=C(C1=C(O)C(=O)N(c2ncccn2)C1c1ccc(Cl)c(Cl)c1)c1ccco1 (centres undefined)	4.4	-0.5	-5.1	-6.3	51.3*	-17.1
N#CCCCn1c(-c2ccccc2)noc1=O	23.5	-12.4	2.2	7.2	0.9	-5.8
O=Nc1c(O)n(Cc2ccc(Cl)c(Cl)c2)c2ccccc12	22.2	-2.3	-5.7	59.4*	21.3	3.2
COc1ccc(CCNC(=O)C2CCN(S(=O)(=O)N3CC(C)CC(C)C3)CC2)cc1OC (centres undefined)	-0.3	1.3	-2.9	-7.1	-0.4	-9.9
O=C(COc1ccc(Cl)cc1Cl)NNC(=S)Nc1ccc(F)cc1	3.8	43.6	1.0	38.1*	-5.3	-8.7
CCCS(=O)(=O)N1CCC(C(=O)NCc2ccco2)CC1	0.7	12.9	6.8	11.5	5.0	-13.2
CC(=O)NC(=S)Nc1ccc(NC(=O)COc2ccc(Cl)cc2Cl)cc1	-2.7	-12.0	-4.9	5.5	-3.1	-9.8
CCOC(=O)N1CCC(Nc2c(NCCN3CCN(c4ccccc4F)CC3)c(=O)c2=O)CC1	-8.6	-9.7	1.8	1.9	3.5	-2.4
Cc1sc(NC(=O)CSc2nnnn2C2CCCCC2)c(C#N)c1C	-0.2	-26.7	-1.3	-1.5	3.9	-6.7
COC(=O)c1ccc(COC(=O)c2ccc(CS(=O)(=O)c3ccc(C)cc3)cc2)cc1	-6.0	-4.9	-0.7	-0.8	0.3	-2.8
c1ccc(C2=Nn3c(nnc3-c3n[nH]c4c3CCC4)SC2)cc1	9.8	-1.1	4.0	3.3	8.3	-8.7
O=c1cc(N2CCOCC2)[nH]c(=O)n1Cc1ccc(F)cc1	2.2	-17.1	-1.6	-2.8	8.2	68.6*
N=c1c(S(=O)(=O)c2ccccc2)cc2c(=O)n3ccccc3nc2n1CCN1CCOCC1	.	0.0	6.3	.	12.2	-4.9
CCNc1nc(NC(C)C)nc(N(C#N)Cc2ccccc2)n1	-4.2	2.1	-11.1	22.2	7.0	-5.6
O=C(c1ccccc1)c1nn(-c2ccc(Cl)cc2)cc1C(=O)c1cc2ccccc2oc1=O	-2.8	-2.0	0.5	11.7	7.3	-59.1
COc1ccc(-n2c(=O)c3c4c(sc3n3cnnc23)CC(C)CC4)cc1 (centres undefined)	.	-7.4	25.2*	.	9.7	-8.7
CCOC(=O)c1cnc(-n2nc(C)cc2C)nc1NC1CCCCC1	87.4*	18.6	3.5	67.0*	2.7	-3.0
O=C(NCc1ccc(OC(F)(F)F)cc1)C1CC(c2c(Cl)cccc2Cl)=NO1 (centres undefined)	-5.0	-21.5	7.8	30.8*	15.2	-3.3
O=C1C2ON(c3ccccc3)C(c3ccncc3)C2C(=O)N1c1ccccc1 (centres undefined)	1.0	21.5	-6.4	1.2	-3.1	-7.8
NC(=O)c1cc(Br)cc2c3c([nH]c12)CCCC3	5.2	-20.6	1.8	77.8*	10.7	6.5
CCOC(=O)N1CCN(C(=O)CSCc2ccc(Cl)cc2)CC1	1.9	-7.0	-2.3	35.9*	6.0	-3.2
CCOC(=O)c1[nH]c(C(=O)O)c(CCN(CC)CC)c1C	-1.8	-18.6	-0.9	2.7	5.0	-10.6
